Results: ChEMBL document CHEMBL3763147, “Small Molecule Inhibitors of Ca(2+)-S100B Reveal Two Protein Conformations” (J Med Chem, 2016)
Active and inactive are the calls of the source. The calls are words filed in the database; no cut-off is given here.

Key:
[1] = Growth inhibition of human WM115 cells expressing low levels of S100-B by SYBR Green based fluorescence method; type: functional, cell-based; settings: WM-115
[2] = Growth inhibition of human WM115 cells expressing high levels of S100-B by SYBR Green based fluorescence method; type: functional, cell-based; settings: WM-115
[3] = molecular target: T1, Protein S100-B (Rattus norvegicus) (UniProt P04631); test: Displacement of TAMRA-TRTK12 from recombinant rat calcium loaded S100-B at <1 mM by fluorescence polarization competition assay
T1 sequence (whole entry): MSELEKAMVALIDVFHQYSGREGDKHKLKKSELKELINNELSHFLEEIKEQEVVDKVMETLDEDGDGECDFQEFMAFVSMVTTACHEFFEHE

Protein S100-B [4] = molecular target: T2, Protein S100-B (Rattus norvegicus, UniProt P04631); test: Displacement of TAMRA-TRTK12 from recombinant rat calcium loaded S100-B by […] analysis
T2 sequence (P04631 whole entry): T1 sequence (whole entry)

Protein S100-B [5] = molecular target: T2, Protein S100-B; test: Displacement of TAMRA-TRTK12 from recombinant rat calcium loaded S100-B by fluorescence polarization competition assay
Protein S100-B [6] = molecular target: T2, Protein S100-B; test: Binding affinity to recombinant rat calcium loaded S100-B by isothermal titration calorimetry
Protein S100-B [7] = molecular target: T2, Protein S100-B; test: Binding affinity to recombinant rat calcium loaded S100-B by fluorescence spectrophotometric analysis
In short: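 Competition fluorescence polarization against 10 nM TAMRA-labelled TRTK12 peptide (CapZ residues 265–276) with 1 µM Ca2+-loaded rat S100B. Buffer: 50 mM HEPES pH 7.2, 100 mM KCl, 15 mM NaCl, 10 mM CaCl2, 0.01% Triton X-100, 0.5% DMSO. Compounds titrated from the highest concentration possible. Read at room temperature (ex 544/em 590 nm). KD calculated from the IC50 using the Nikolovska-Coleska equation.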

Structure (SMILES) | Activity [3] | Kd (Protein S100-B [4]) [µM] | IC50 (Protein S100-B [5]) [µM] | Kd (Protein S100-B [6]) [µM] | Kd (Protein S100-B [7]) [µM] | EC50 [1] [µM] | EC50 [2] [µM]
c1cc(C2=NCCCCN2)ccc1OCCCCCOc1ccc(C2=NCCCCN2)cc1 | inactive | – | – | – | – | 19 | 20
c1cc(C2=NCCN2)ccc1OCCCCCCCOc1ccc(C2=NCCN2)cc1 | inactive | 203 | – | – | – | 21.2 | 32.2
N=C(N)c1ccc(OCCCCCCCOc2ccc(C(=N)N)cc2)cc1 [HEPTAMIDINE] | – | – | – | – | – | 25.6 | 11.5
N=C(NC(=O)Nc1ccccc1)c1ccc(OCCCCCCCOc2ccc(C(=N)NC(=O)Nc3ccccc3)cc2)cc1 | – | – | – | – | – | 0.5 | 0.4
c1cc(C2=NCCCN2)ccc1OCCCCCCOc1ccc(C2=NCCCN2)cc1 | inactive | – | – | – | – | 42.7 | 44.1
c1cc(C2=NCCCCN2)ccc1OCCCCCCCOc1ccc(C2=NCCCCN2)cc1 | inactive | – | – | – | – | 9.2 | 7.8
N=C(N)c1ccc(OCCCN(CCCOc2ccc(C(=N)N)cc2)Cc2ccccc2)cc1 | – | – | – | – | – | 41 | 51.8
c1cc(C2=NCCCN2)ccc1OCCCCCOc1ccc(C2=NCCCN2)cc1 | inactive | – | – | – | – | 284 | 203
CCCN(CCCOc1ccc(C(=N)N)cc1)CCCOc1ccc(C(=N)N)cc1 | – | – | – | – | – | 500 | 864
N=C(N)c1ccc(OCCCCCCCCOc2ccc(C(=N)N)cc2)cc1 | – | – | – | – | – | 234 | 245

Further lines, with some results ahead:

Activity [3] | Kd (Protein S100-B [4]) [µM] | IC50 (Protein S100-B [5]) [µM] | Kd (Protein S100-B [6]) [µM] | Kd (Protein S100-B [7]) [µM] | Structure (SMILES) | EC50 [1] [µM] | EC50 [2] [µM]
inactive | – | – | – | – | c1cc(C2=NCCCN2)ccc1OCCCCCCCOc1ccc(C2=NCCCN2)cc1 | 289 | 612
inactive | – | – | – | – | c1cc(C2=NCCN2)ccc1OCCCCCCCCOc1ccc(C2=NCCN2)cc1 | 24.3 | 21.8
inactive | – | – | – | – | c1cc(C2=NCCCN2)ccc1OCCCCCCCCOc1ccc(C2=NCCCN2)cc1 | 37.9 | 24.8
– | 4.6 | 51.1 | – | – | N=C(NCCCCCN)c1ccc(OCCCCCOc2ccc(C(=N)NCCCCCN)cc2)cc1 | – | –
– | 0.5 | 6.7 | – | – | N=C(NCCCCCCCN)c1ccc(OCCCCCCCOc2ccc(C(=N)NCCCCCCCN)cc2)cc1 | 25.4 | 24.3
– | – | – | 50 | 44 | N=C(N)c1ccc(OCCCCCOc2ccc(C(=N)N)cc2)cc1 [PENTAMIDINE] | 16.7 | 16.3
inactive | – | – | – | – | c1cc(C2=NCCN2)ccc1OCCCCCOc1ccc(C2=NCCN2)cc1 | 38.9 | 56.2
– | 1.6 | 18.3 | – | – | N=C(NCCCCCCCN)c1ccc(OCCCCCCCCOc2ccc(C(=N)NCCCCCCCN)cc2)cc1 | 45.8 | 46.3
– | 6 | 66.6 | – | – | N=C(N)c1ccc(Oc2ccc(-c3cc4ccc(C(=N)N)cc4[nH]3)cc2)cc1 | < 1 | < 1
– | 89.5 | 982 | – | – | CNC(=O)NC(=N)c1ccc(OCCCCCCCOc2ccc(C(=N)NC(=O)NC)cc2)cc1 | 146 | 131
inactive | – | – | – | – | c1cc(C2=NCCCCN2)ccc1OCCCCCCOc1ccc(C2=NCCCCN2)cc1 | 301 | 264
inactive | – | – | – | – | c1cc(C2=NCCN2)ccc1OCCCCCCOc1ccc(C2=NCCN2)cc1 | 34.5 | 52
inactive | – | – | – | – | c1cc(C2=NCCCCN2)ccc1OCCCCCCCCOc1ccc(C2=NCCCCN2)cc1 | 4.8 | 5.4
